ChEMBL document CHEMBL1134227, “The design of phenylglycine containing benzamidine carboxamides as potent and selective inhibitors of factor Xa” (Bioorg Med Chem Lett, 2001)
“And” between values parts separate entries of the source, which are not always exact repeats. Equal values may be shown once.

Legend:
[1] = biological target: Coagulation factor X (Homo sapiens, UniProt P00742); experiment: Binding affinity against human coagulation factor Xa
Outline: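 Human fXa at 100 pM final with Pefachrome-FXA substrate, in 100 mM phosphate buffer with 0.1% bovine serum albumin at pH 7.4. Compounds were taken from Me₂SO stocks into the buffer.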

[2] = biological target: Serine protease 1 (Homo sapiens, UniProt P07477); experiment: Binding affinity against human trypsin
Chain of Serine protease 1 (P07477 whole entry): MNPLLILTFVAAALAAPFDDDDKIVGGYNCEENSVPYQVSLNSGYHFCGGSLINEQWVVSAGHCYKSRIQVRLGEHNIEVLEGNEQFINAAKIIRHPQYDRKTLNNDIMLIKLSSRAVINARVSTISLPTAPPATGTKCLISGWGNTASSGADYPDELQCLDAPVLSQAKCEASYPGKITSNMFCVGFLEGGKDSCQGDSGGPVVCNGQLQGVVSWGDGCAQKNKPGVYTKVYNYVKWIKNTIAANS
Outline: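 Human trypsin at 1 nM final with Pefachrome-TRY chromogenic substrate, in 100 mM phosphate, 0.1% bovine serum albumin, pH 7.4. Test compounds were dissolved in Me₂SO and diluted into the assay buffer. The read-out was the optical density increase at 405 from substrate cleavage.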

[3] = biological target: Prothrombin (Homo sapiens, UniProt P00734); experiment: Affinity for human thrombin
Outline: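 Chromogenic assay with 1 nM human thrombin and Pefachrome-TH substrate, in 100 mM phosphate buffer with 0.1% bovine serum albumin at pH 7.4. Compounds were dissolved in Me₂SO and diluted into the buffer. Hydrolysis was followed as the rise in optical density at 405 on a microplate reader.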

Chain of Coagulation factor X (P00742 41-179 limits assumed): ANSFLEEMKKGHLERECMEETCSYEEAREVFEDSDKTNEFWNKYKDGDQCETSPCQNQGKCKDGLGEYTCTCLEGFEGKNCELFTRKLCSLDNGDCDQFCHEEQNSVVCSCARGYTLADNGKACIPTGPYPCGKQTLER
Chain of Coagulation factor X (P00742 235-488 limits assumed): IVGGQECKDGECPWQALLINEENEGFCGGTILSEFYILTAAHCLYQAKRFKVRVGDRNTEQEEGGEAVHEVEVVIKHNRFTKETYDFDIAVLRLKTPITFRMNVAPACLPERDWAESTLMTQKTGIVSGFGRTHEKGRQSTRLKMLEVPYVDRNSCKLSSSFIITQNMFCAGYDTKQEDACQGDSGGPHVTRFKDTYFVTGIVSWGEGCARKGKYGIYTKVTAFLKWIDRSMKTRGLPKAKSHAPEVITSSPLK

Structure (SMILES)	Ki [1] [nM]	Ki [2]	Ki [3] [nM]
N=C(N)c1cccc(C(=O)N[C@H](Cc2ccccc2)C(=O)NCC2CCC(CN)CC2)c1 (stereo partly specified)	25700	17400 nM	–
N=C(N)c1cccc(C(=O)N[C@@H](C(=O)N2CCN(c3ccc(F)cc3)CC2)c2ccccc2)c1	15	1260 nM	3800
N=C(N)c1cccc(C(=O)N[C@@H](C(=O)N2CCC(Cc3ccccc3)CC2)c2ccccc2)c1	30	650 nM	1350
N=C(N)c1cccc(C(=O)NC(C(=O)NCC2CCC(CN)CC2)c2ccccc2)c1 (stereo unspecified)	–	4500 nM and 5600 nM	6500
N=C(N)c1cccc(C(=O)N[C@@H](C(=O)N2CCN(C(=O)c3ccccc3)CC2)c2ccccc2)c1	–	460 nM	7940
N=C(N)c1cccc(C(=O)N[C@@H](C(=O)NCCc2ccccc2)c2ccccc2)c1	850	3300 nM	3100
N=C(N)c1cccc(C(=O)N[C@@H](C(=O)N2CCN(c3ccncc3)CC2)c2ccccc2)c1	13	560 nM	17800
N=C(N)c1cccc(C(=O)N[C@H](C(=O)NCC2CCC(CN)CC2)C2CCCCC2)c1 (stereo partly specified)	7800	3600 nM	–
N=C(N)c1cccc(C(=O)N[C@@H](C(=O)NCC2CCC(CN)CC2)C2CCCCC2)c1 (stereo partly specified)	500	8500 nM	–
N=C(N)c1cccc(C(=O)N[C@@H](C(=O)N2CCC(C(=O)c3ccccc3)CC2)c2ccccc2)c1	–	320 nM	1260
Cc1ccc(CNC(=O)[C@H](NC(=O)c2cccc(C(=N)N)c2)c2ccccc2)cc1	42	4900 nM	–
CSCC[C@H](NC(=O)c1cccc(C(=N)N)c1)C(=O)NCC1CCC(CN)CC1 (stereo partly specified)	10500	7900 nM	–
N=C(N)c1cccc(C(=O)N[C@@H](Cc2ccccc2)C(=O)NCC2CCC(CN)CC2)c1 (stereo partly specified)	33900	12600 nM	–
N=C(N)c1cccc(C(=O)N[C@@H](C(=O)N2CCN(Cc3ccccc3)CC2)c2ccccc2)c1	120	2200 nM	7940
CC(C)[C@H](NC(=O)c1cccc(C(=N)N)c1)C(=O)NCC1CCC(CN)CC1 (stereo partly specified)	38000	12600 nM	–
N=C(N)c1cccc(C(=O)NC(C(=O)NCC2CCC(CN)CC2)c2ccc(Cl)cc2)c1 (stereo unspecified)	2500	6000 nM	–
N=C(N)c1cccc(C(=O)NC(C(=O)NCC2CCC(CN)CC2)c2cccc3ccccc23)c1 (stereo unspecified)	100	2100 nM	–
N=C(N)c1cccc(C(=O)NCC(=O)NCC2CCC(CN)CC2)c1 (stereo unspecified)	–	23000 nM	–
N=C(N)c1cccc(C(=O)NC(C(=O)NCC2CCC(CN)CC2)c2cccc(Cl)c2)c1 (stereo in doubt; 9)	300	3900 nM	–
COc1ccc(CNC(=O)[C@H](NC(=O)c2cccc(C(=N)N)c2)c2ccccc2)cc1	28	5500 nM	2300
CC(C)[C@@H](NC(=O)c1cccc(C(=N)N)c1)C(=O)NCC1CCC(CN)CC1 (stereo partly specified)	–	16200 nM	–
N=C(N)c1cccc(C(=O)N[C@@H](C(=O)N2CCN(c3ccccc3)CC2)c2ccccc2)c1	16	340 nM	1740
N=C(N)c1cccc(C(=O)NC(C(=O)NCC2CCC(CN)CC2)c2ccc(-c3ccccc3)cc2)c1 (stereo unspecified)	800	1100 nM	–
N=C(N)c1cccc(C(=O)NC(C(=O)NCC2CCC(CN)CC2)c2cccc(Cl)c2)c1 (stereo in doubt; 11)	300	5100 nM	–
N=C(N)c1cccc(C(=O)N[C@@H](C(=O)NCc2ccccc2)c2ccccc2)c1	910	5400 nM	8500
N=C(N)c1cccc(C(=O)N[C@@H](C(=O)NCc2ccc(CN)cc2)c2ccccc2)c1	500	4100 nM	26000
N=C(N)c1cccc(C(=O)N[C@@H](C(=O)N2CCC(C(=O)c3ccc(F)cc3)CC2)c2ccccc2)c1	10	540 nM	1180
CSCC[C@@H](NC(=O)c1cccc(C(=N)N)c1)C(=O)NCC1CCC(CN)CC1 (stereo partly specified)	2300	10000 nM	–
N=C(N)c1cccc(C(=O)N[C@@H](C(=O)NCCCc2ccccc2)c2ccccc2)c1	145	2200 nM	–
